Activity calls are given as the source filed them. The rule behind the calls is not given here.
Experiments:
[1] = Inhibition of ROS1-S1986F-G2032R-L2086F mutant/CD74 (unknown origin) expressed in mouse BaF3 cells; assay type: cell-based, Homo sapiens
[2] = Inhibition of ROS1-G2032R-F2075C mutant/SLC34A2 (unknown origin) expressed in mouse BaF3 cells; assay type: cell-based, Homo sapiens
[3] = Inhibition of ROS1-V2098I mutant/SLC34A2 (unknown origin) expressed in mouse BaF3 cells; assay type: cell-based, Homo sapiens
[4] = PROTAC activity at CRBN/ROS1 in mouse BaF3 cells assessed as ROS1 degradation by immunoblotting assay; assay type: cell-based
In short: (§1)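 IL-3-independent Ba/F3 cells expressing CD74-ROS1 variants were treated with compound. ROS1 and phospho-ROS1 were quantified by capillary immunoassay (WES) in duplicate experiments. DC50 is the concentration that lowers ROS1 or p-ROS1 by 50%; Dmax is the maximal degradation.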

BaF3 [5] = assay: Antiproliferative activity against mouse BaF3 cells expressing CD74-ROS1 incubated for 72 hrs by Alamar blue reagent based plate reader assay; assay type: functional, cell-based; settings: BaF3, 72 h
In short: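 Ba/F3 cells stably expressing CD74- or SLC34A2-ROS1 fusions (wild type or mutant), made by retroviral transduction, selected with puromycin, and grown without IL-3 for ≥2 weeks. Alamar Blue added for 4 h. IC50 from sigmoidal nonlinear regression; mean ± SD of triplicate experiments.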

BaF3 [6] = assay: Antiproliferative activity against mouse BaF3 cells harboring ROS1 G2032R mutant incubated for 72 hrs by Alamar blue reagent based plate reader assay; settings: BaF3, 72 h
BaF3 [7] = assay: PROTAC activity at CRBN/ROS1 in mouse BaF3 cells assessed as maximum ROS1 degradation by immunoblotting assay relative to control; assay type: cell-based; in short: as §1
BaF3 [8] = assay: Induction of ROS1 L2026M degradation in mouse BaF3 cells assessed as reduction in p-ROS1 level by Western blotting analysis; assay type: cell-based; in short: as §1
NCI-H2228 [9] = assay: Induction of FAK degradation in human NCI-H2228 cells at 100 nM incubated for 24 hrs by proteomics analysis; assay type: cell-based
In short: (§2)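 Lysates in RIPA with protease/phosphatase inhibitors, protein measured by BCA, trypsin-digested and TMT-labelled. Relative abundance taken as the ratio of TMT reporter ions in degrader-treated versus inhibitor-treated cells.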

BaF3 [10] = assay: Induction of ROS1 degradation in mouse BaF3 cells assessed as reduction in p-ROS1 level by Western blotting analysis; assay type: cell-based; in short: as §1
[11] = target: Proto-oncogene tyrosine-protein kinase ROS (Homo sapiens, UniProt P08922); assay: Induction of ROS1 (unknown origin) degradation by Western blotting analysis
In short: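 Ba/F3 cells stably expressing CD74-ROS1 (retroviral transduction, puromycin-selected, IL-3 withdrawn at least 2 weeks before use) were grown in RPMI with 10% FBS and treated with compound diluted from DMSO stock in RPMI. Total ROS1 and p-ROS1 were quantified by WES capillary immunoblot in duplicate experiments. DC50 is the concentration that reduces protein by 50%, and Dmax is the maximal degradation.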

[12] = Induction of FLT3 (unknown origin) degradation by Western blotting analysis; design: species or system Homo sapiens
BaF3 [13] = assay: Induction of ROS1 D2033N degradation in mouse BaF3 cells assessed as reduction in p-ROS1 level by Western blotting analysis; assay type: cell-based; in short: as §1
BaF3 [14] = assay: Induction of ROS1 G2032R degradation in mouse BaF3 cells assessed as reduction in ROS1 level by Western blotting analysis; assay type: cell-based; in short: as §1
BaF3 [15] = assay: Induction of ROS1 L2026M degradation in mouse BaF3 cells assessed as reduction in ROS1 level by Western blotting analysis; assay type: cell-based; in short: as §1
CD74-ROS1 = CD74-ROS1 (Homo sapiens, UniProt P08922); assay: Inhibition of ROS1/CD74 (unknown origin) expressed in mouse BaF3 cells; assay type: cell-based
BaF3 [16] = assay: Induction of ROS1 G2032R/F2075V degradation in mouse BaF3 cells assessed as reduction in p-ROS1 level by Western blotting analysis; assay type: cell-based; in short: as §1
NCI-H2228 [17] = assay: Induction of ALK degradation in human NCI-H2228 cells at 100 nM incubated for 24 hrs by proteomics analysis; assay type: cell-based; in short: as §2
NCI-H2228 [18] = assay: Induction of FER degradation in human NCI-H2228 cells at 100 nM incubated for 24 hrs by proteomics analysis; assay type: cell-based; in short: as §2
[19] = Induction of CLK1 (unknown origin) degradation by Western blotting analysis; design: species or system Homo sapiens
BaF3 [20] = assay: Induction of ROS1 G2032R degradation in mouse BaF3 cells assessed as reduction in p-ROS1 level by Western blotting analysis; assay type: cell-based; in short: as §1
BaF3 [21] = assay: Induction of ROS1 D2033N degradation in mouse BaF3 cells assessed as reduction in ROS1 level by Western blotting analysis; assay type: cell-based; in short: as §1
[22] = Induction of ERBB4 (unknown origin) degradation by Western blotting analysis; design: species or system Homo sapiens
BaF3 [23] = assay: Induction of ROS1 degradation in mouse BaF3 cells assessed as reduction in ROS1 level by Western blotting analysis; assay type: cell-based; in short: as §1
BaF3 [24] = assay: Induction of ROS1 G2032R/F2075V degradation in mouse BaF3 cells assessed as reduction in ROS1 level by Western blotting analysis; assay type: cell-based; in short: as §1
[25] = Induction of LTK (unknown origin) degradation by Western blotting analysis; design: species or system Homo sapiens

Sequence of CD74-ROS1 (P04233 whole entry): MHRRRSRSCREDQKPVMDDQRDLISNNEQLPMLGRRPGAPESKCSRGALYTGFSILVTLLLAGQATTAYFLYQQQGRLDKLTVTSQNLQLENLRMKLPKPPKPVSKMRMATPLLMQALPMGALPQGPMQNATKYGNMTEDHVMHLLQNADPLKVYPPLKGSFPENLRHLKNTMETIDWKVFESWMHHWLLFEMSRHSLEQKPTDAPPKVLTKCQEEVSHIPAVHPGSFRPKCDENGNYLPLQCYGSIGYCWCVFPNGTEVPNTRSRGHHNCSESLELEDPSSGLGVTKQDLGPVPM
Sequence of CD74-ROS1 (P08922 whole entry): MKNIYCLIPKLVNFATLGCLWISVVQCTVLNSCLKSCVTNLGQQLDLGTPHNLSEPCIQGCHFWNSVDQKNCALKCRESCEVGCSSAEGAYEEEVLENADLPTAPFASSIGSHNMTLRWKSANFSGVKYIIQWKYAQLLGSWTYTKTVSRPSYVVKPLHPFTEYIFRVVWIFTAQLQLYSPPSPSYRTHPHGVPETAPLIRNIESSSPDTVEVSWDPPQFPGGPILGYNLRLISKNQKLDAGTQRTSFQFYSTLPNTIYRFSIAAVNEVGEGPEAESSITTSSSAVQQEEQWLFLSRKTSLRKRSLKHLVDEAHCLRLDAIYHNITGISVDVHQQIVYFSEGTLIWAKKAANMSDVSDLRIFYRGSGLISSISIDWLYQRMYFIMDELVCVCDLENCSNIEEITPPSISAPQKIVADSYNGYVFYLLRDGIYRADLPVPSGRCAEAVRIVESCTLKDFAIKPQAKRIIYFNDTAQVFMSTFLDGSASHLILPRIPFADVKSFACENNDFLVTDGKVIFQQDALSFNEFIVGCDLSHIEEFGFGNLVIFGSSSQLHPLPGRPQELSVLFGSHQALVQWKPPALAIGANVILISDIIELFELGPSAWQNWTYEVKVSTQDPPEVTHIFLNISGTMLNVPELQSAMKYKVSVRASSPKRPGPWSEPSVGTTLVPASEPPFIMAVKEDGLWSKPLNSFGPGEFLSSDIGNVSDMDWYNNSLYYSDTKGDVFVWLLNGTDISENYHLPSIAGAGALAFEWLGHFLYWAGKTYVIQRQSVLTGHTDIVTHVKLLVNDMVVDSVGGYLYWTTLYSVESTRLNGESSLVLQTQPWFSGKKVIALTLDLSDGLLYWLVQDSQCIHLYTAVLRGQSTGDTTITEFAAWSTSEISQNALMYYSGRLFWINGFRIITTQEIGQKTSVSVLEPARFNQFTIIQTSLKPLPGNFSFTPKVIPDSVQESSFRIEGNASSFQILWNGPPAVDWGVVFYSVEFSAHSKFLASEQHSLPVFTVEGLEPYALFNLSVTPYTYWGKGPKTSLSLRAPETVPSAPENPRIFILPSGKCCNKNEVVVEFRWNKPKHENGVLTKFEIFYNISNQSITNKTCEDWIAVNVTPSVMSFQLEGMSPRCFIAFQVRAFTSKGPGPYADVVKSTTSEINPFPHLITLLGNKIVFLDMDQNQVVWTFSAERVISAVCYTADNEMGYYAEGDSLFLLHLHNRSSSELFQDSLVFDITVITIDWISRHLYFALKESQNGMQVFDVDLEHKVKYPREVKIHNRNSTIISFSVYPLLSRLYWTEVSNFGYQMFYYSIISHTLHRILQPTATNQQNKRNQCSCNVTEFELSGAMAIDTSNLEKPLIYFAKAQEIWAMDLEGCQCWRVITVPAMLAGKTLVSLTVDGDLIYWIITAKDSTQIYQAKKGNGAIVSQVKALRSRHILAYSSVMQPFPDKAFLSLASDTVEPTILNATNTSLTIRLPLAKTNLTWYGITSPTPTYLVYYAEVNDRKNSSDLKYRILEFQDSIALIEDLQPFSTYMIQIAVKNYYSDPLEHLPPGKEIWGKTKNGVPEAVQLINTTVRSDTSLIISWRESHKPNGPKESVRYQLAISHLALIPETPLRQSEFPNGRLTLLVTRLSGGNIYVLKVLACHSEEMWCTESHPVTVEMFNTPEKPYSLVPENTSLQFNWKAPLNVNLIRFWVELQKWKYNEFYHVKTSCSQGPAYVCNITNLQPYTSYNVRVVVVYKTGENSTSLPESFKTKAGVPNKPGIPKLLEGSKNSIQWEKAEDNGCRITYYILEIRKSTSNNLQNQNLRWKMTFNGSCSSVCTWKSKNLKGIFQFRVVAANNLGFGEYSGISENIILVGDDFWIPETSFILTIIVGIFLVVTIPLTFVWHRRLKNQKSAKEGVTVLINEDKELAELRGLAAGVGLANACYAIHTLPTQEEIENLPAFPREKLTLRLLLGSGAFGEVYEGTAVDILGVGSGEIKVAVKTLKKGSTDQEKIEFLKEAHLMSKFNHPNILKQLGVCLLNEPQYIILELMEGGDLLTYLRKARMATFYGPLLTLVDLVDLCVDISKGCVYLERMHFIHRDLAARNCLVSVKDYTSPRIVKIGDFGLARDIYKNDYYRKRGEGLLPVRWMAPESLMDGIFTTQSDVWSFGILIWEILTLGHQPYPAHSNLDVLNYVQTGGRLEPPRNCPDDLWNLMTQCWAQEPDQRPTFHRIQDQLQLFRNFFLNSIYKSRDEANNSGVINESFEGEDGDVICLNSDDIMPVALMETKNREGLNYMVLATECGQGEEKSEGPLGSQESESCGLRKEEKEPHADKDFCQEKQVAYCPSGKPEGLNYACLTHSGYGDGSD
Sequence of Proto-oncogene tyrosine-protein kinase ROS (P08922 whole entry): as above

## C[C@H]1CNC(=O)c2cnn3ccc(nc23)N[C@H](C)c2cc(F)ccc2O1 [REPOTRECTINIB]
[1]
  IC50: > 2000 nM
[2]
  IC50: > 2000 nM

## C[C@H]1Oc2cc(cnc2N)-c2c(nn(C)c2C#N)CN(C)C(=O)c2ccc(F)cc21 [LORLATINIB]
[3]
  IC50: 1.5 nM
[1]
  IC50: > 2000 nM

## Cc1cc(Nc2ncc(Cl)c(Nc3ccccc3S(=O)(=O)C(C)C)n2)c(OC(C)C)cc1C1CCN(C2CCN(C3CN(c4ccc5c(c4)C(=O)N(C4CCC(=O)NC4=O)C5=O)C3)CC2)CC1 (stereo unspecified)
[4]
  DC50: 45 nM

## COc1cc(N2CCC(N3CCN(C)CC3)CC2)ccc1Nc1ncc(Cl)c(Nc2ccccc2P(C)(C)=O)n1 [BRIGATINIB]
[1]
  IC50: > 2000 nM

## COc1cc(N2CCC(N3CCN(CC4CN(c5cccc6c5C(=O)N(C5CCC(=O)NC5=O)C6=O)C4)CC3)CC2)ccc1Nc1ncc(Cl)c(Nc2ccccc2P(C)(C)=O)n1 (stereo unspecified)
[4]
  DC50: 56 nM
BaF3 [5]
  IC50: 41 nM
BaF3 [6]
  IC50: 244 nM
BaF3 [7]
  Emax: 79%

## COc1cc(N2CCC(N3CCN(CC4CCN(c5ccc6c(c5)CN(C5CCC(=O)NC5=O)C6=O)CC4)CC3)CC2)ccc1Nc1ncc(Cl)c(Nc2ccccc2P(C)(C)=O)n1 (stereo unspecified)
[4]
  DC50: 3.8 nM
BaF3 [8]
  Activity: Dose-Dependent Effect
NCI-H2228 [9]
  Activity: Active
BaF3 [10]
  Activity: Dose-Dependent Effect
[11]
  DC50: 3.8 nM
[12]
  DC50: > 1000 nM
BaF3 [13]
  Activity: Dose-Dependent Effect
BaF3 [14]
  Activity: Dose-Dependent Effect
BaF3 [15]
  Activity: Dose-Dependent Effect
CD74-ROS1
  IC50: 1.6 nM
BaF3 [16]
  Activity: Dose-Dependent Effect
NCI-H2228 [17]
  Activity: Active
NCI-H2228 [18]
  Activity: Active
[19]
  DC50: > 1000 nM
BaF3 [20]
  Activity: Dose-Dependent Effect
BaF3 [21]
  Activity: Dose-Dependent Effect
[22]
  DC50: > 1000 nM
BaF3 [23]
  Activity: Dose-Dependent Effect
BaF3 [24]
  Activity: Dose-Dependent Effect
[25]
  DC50: > 1000 nM

## COc1cc(N2CCC(N3CCN(CC4CCN(c5cccc6c5C(=O)N(C5CCC(=O)NC5=O)C6=O)CC4)CC3)CC2)ccc1Nc1ncc(Cl)c(Nc2ccccc2P(C)(C)=O)n1 (stereo unspecified)
[4]
  DC50: 6 nM
BaF3 [5]
  IC50: 11.2 nM
BaF3 [6]
  IC50: 87 nM
BaF3 [7]
  Emax: 99%

## COc1cc(N2CCN(CC3CCN(c4ccc5c(c4)CN(C4CCC(=O)NC4=O)C5=O)CC3)CC2)ccc1Nc1ncc(Cl)c(Nc2ccccc2P(C)(C)=O)n1 (stereo unspecified)
[4]
  DC50: 11 nM
BaF3 [5]
  IC50: 9.5 nM
BaF3 [7]
  Emax: 93%

## COc1cc(N2CCC(N3CCN(C4CN(c5cccc6c5C(=O)N(C5CCC(=O)NC5=O)C6=O)C4)CC3)CC2)ccc1Nc1ncc(Cl)c(Nc2ccccc2P(C)(C)=O)n1 (stereo unspecified)
[4]
  DC50: 108 nM
BaF3 [5]
  IC50: 113 nM
BaF3 [6]
  IC50: 1040 nM
BaF3 [7]
  Emax: 77%
